HSF1 inhib – HSF1 inhibition. NIH3T3-HGL HSE-luciferase, MG132-induced, luminescence 8 h; hits give low values. activity change, negative = inhibition, % at 7.5 µM (by protocol). 300,000 compounds, 0.77% hits;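 active means more than half of replicate wells show activity change below -50%, luminescence cut by over half; inconclusive means some wells, but at most half, below -50%; inactive means no replicate well below -50%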;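 further: luciferase reports HSF-1 transcriptional activity via heat shock element; 0% = median of DMSO wells and -100% = zero luminescence signal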
HSF-1 act – increases HSF-1 driven luciferase reporter signal. NIH3T3-HGL HSF-1 luciferase reporter, MG132, 8 h; 100% = twice DMSO control signal. activation, % at 9 µM. 300,000 compounds, 1.7% hits. AID 504408;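 active means mean replicate activation of at least 50% with a set share of replicates each reaching 50%; inconclusive means only one of those two conditions met; inactive means mean below 50% and too few replicates reaching it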;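 further: 0% = median of the neutral control wells and 100% = twice that signal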
ALR H2O2 inh – human ALR oxidase inhibition via reduced H2O2; P55789; purified ALR, DTT oxidation, H2O2 HRP-luminol luminescence; inhibition, % (test concentration not listed); 290,000 compounds, 3.8% hits; AID 485317;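 active means mean replicate inhibition above about 79%, with every replicate also reaching it, limit read from the data; inconclusive means only one of the two criteria met; inactive means mean below limit and not every replicate reaching it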
Target sequence (P55789 whole entry, looked up): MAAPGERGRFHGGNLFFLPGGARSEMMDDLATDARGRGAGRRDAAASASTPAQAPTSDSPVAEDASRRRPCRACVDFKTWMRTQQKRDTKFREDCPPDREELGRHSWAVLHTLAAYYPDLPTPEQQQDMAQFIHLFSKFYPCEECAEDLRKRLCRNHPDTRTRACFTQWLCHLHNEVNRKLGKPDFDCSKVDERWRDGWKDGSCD
AI-2 QS modul – modulators of Vibrio harveyi AI-2 quorum sensing system; activity change, % at 7.5 µM; AID 2094; 300,000 compounds, 0.4% hits; Vibrio harveyi JMH597 AI-2 luminescence/OD600 ratio, 9 h; hits give low values; strain lacks LuxN and CqsS sensors; 0 = neutral-control median; in the data active means activity change below about -75%, passing the limit was not always enough; inconclusive means no clear call, values can overlap the other calls;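 further: luminescence divided by OD600 gain over 9 h not by final OD600 alone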
HCV core dimer – HCV core protein dimerization inhibition; TR-FRET GST/Flag-core106 dimerization, 1536-well; inhibition, % at 5 µM; 300,000 compounds, 0.33% hits;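 active means inhibition above the mean of all tested compounds plus 3 SD, set per screening campaign, cut at about 45% in these data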
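Assay system: tagged HCV core106 pair (GST and Flag); medium: KF-containing HEPES buffer, pH 7.45, DTT, CHAPS, BSA; also added: Eu donor and XL665 acceptor anti-tag antibodies; dosing: 5 µM single dose; timing: compound-protein-antibody incubation 4 h at 22.5 °C; signal: TR-FRET 671 and 617 nm emission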
PHOSPHO1 block – PHOSPHO1 (human) inhibition; Q8TCT1; recombinant PHOSPHO1, absorbance phosphatase assay; inhibition, % at 13.3 µM; 290,000 compounds, 1.1% hits; AID 1565; in the data active means inhibition above about 60%
Target sequence (Q8TCT1 whole entry, looked up): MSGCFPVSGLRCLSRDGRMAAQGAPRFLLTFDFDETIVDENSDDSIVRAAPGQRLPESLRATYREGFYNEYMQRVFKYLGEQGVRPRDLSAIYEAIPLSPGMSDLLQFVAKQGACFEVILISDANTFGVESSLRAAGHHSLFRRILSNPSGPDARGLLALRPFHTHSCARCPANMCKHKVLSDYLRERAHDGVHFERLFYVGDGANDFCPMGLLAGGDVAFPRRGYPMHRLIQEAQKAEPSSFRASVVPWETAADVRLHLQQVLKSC
* = called active by the depositor. Only some compounds are listed: those with a hit (about 6.8% of all), similar ones and a draw of the others.

Screening Cn1nccc1-c1cc(Cl)cc(Cl)c1O returned HSF1 inhib -6, HSF-1 act 5, ALR H2O2 inh 10, AI-2 QS modul 23, HCV core dimer 4 and PHOSPHO1 block 38.
Screening O=C(O)C(Cc1c[nH]c2ccccc12)NS(=O)(=O)c1cccc(Cl)c1Cl (stereo unspecified) returned HSF1 inhib -8, HSF-1 act -1, AI-2 QS modul 13, HCV core dimer -3 and PHOSPHO1 block 40.
For O=C(NCCNc1ccnc2cc(Cl)ccc12)c1ccccc1F the results were HSF1 inhib -79*, HSF-1 act -83, ALR H2O2 inh -1, AI-2 QS modul 26 and HCV core dimer -37.
Screening CCCCNC(=S)Nc1ccc(OC)nc1 returned HSF1 inhib 23, HSF-1 act 65*, ALR H2O2 inh -12, AI-2 QS modul 13, HCV core dimer -9 and PHOSPHO1 block -10.
`CCOc1ccc(C(=O)Nc2ccc3c(c2)OCCO3)cc1` gave HSF1 inhib 69, HSF-1 act 118*, ALR H2O2 inh -5, AI-2 QS modul 15, HCV core dimer 2 and PHOSPHO1 block 45.
For O=[N+]([O-])c1c(NCCCO)cc(Sc2ccc(Cl)cc2)c2nonc12 the results were HSF1 inhib 164, HSF-1 act inconclusive, ALR H2O2 inh 22, AI-2 QS modul 10, HCV core dimer 0 and PHOSPHO1 block -11.
`Cc1ccc(-n2c(-c3cnccn3)n[nH]c2=S)c(Br)c1` gave HSF1 inhib -8, HSF-1 act -1, ALR H2O2 inh -3, AI-2 QS modul -20, HCV core dimer -4 and PHOSPHO1 block -109.
Screening CCn1c(NC(=O)c2ccccc2F)c(-c2cccs2)c(=O)c2ccccc21 returned HSF1 inhib 4, HSF-1 act -11, ALR H2O2 inh -4, AI-2 QS modul 6, HCV core dimer 7 and PHOSPHO1 block 25.
`CCCC1CCC(=NNC(=O)CNc2ccc(OC)cc2)CC1` (stereo unspecified) gave HSF1 inhib -4, HSF-1 act -13, ALR H2O2 inh 47, AI-2 QS modul 7, HCV core dimer -9 and PHOSPHO1 block 9.
Screening c1ccc(N2CCN(c3ccccc3)C2c2ccncc2)cc1 returned HSF1 inhib -3, HSF-1 act 17, ALR H2O2 inh 86*, AI-2 QS modul 7, HCV core dimer -3 and PHOSPHO1 block 3.
Screening COC(=O)c1ccc(C2C(C(=O)c3ccc(C)o3)=C(O)C(=O)N2c2cc(C)on2)cc1 (stereo unspecified) returned HSF1 inhib -1, HSF-1 act 12, ALR H2O2 inh 91*, AI-2 QS modul 14, HCV core dimer 11 and PHOSPHO1 block 24.
Screening Cc1cccc(CCNC(=O)Cc2ccc(NC3=NC4CS(=O)(=O)CC4S3)cc2)c1 (stereo unspecified) returned HSF1 inhib -1, HSF-1 act 1, ALR H2O2 inh -5, AI-2 QS modul 19, HCV core dimer 6 and PHOSPHO1 block 23.
c1ccc(COc2ccccc2CNC23CC4CC(CC(C4)C2)C3)cc1 was read as HSF1 inhib 4, HSF-1 act 5, ALR H2O2 inh -12, AI-2 QS modul 35, HCV core dimer -16 and PHOSPHO1 block 34.
`O=C(CSc1cccc2cccnc12)N/N=C/c1ccncc1` gave ALR H2O2 inh -5, AI-2 QS modul -27, HCV core dimer -4 and PHOSPHO1 block 0.
For COc1cc(C2NC(=O)NC(C)=C2C(=O)OCC2CCCO2)ccc1O (stereo unspecified) the results were HSF1 inhib -87*, HSF-1 act -90, ALR H2O2 inh 25, AI-2 QS modul 25, HCV core dimer -1 and PHOSPHO1 block 6.
Cc1c(CCCC(=O)O)sc(N)c1C(=O)c1cccc(C(F)(F)F)c1 was read as HSF1 inhib -7, HSF-1 act 0, ALR H2O2 inh 96*, AI-2 QS modul 1 and HCV core dimer -18.
For CC1=NN(c2ccccc2)C(=O)C1N=Nc1ccc(S(N)(=O)=O)cc1 (stereo unspecified) the results were HSF1 inhib -78*, HSF-1 act -80, ALR H2O2 inh -2, AI-2 QS modul 8, HCV core dimer -7 and PHOSPHO1 block 21.
For CC(=O)Nc1cccc(O)c1 the results were ALR H2O2 inh -5.
NC(=S)Nc1cccc2cc3ccccc3cc12 was read as HSF1 inhib 12, HSF-1 act 27, ALR H2O2 inh 17, AI-2 QS modul -80*, HCV core dimer -22 and PHOSPHO1 block 97*.
O=C(NCc1ccco1)c1sc2ccccc2c1Cl was read as HSF1 inhib 26, HSF-1 act 66*, ALR H2O2 inh -6, AI-2 QS modul 5, HCV core dimer 8 and PHOSPHO1 block -11.
`CN(C)/N=C/c1ccc(Sc2ccc([N+](=O)[O-])cc2[N+](=O)[O-])o1` gave HSF1 inhib -40, HSF-1 act -44, ALR H2O2 inh 15, AI-2 QS modul 10, HCV core dimer -20 and PHOSPHO1 block 2.
For O=C(O)CN1C(=O)C2(OCCO2)c2cc(Br)ccc21 the results were ALR H2O2 inh -8, AI-2 QS modul 4 and HCV core dimer 4.
CC1(C)C2(C#N)C(N)=NC3(OCCO3)C12C#N (stereo unspecified) was read as ALR H2O2 inh 100*, AI-2 QS modul 20, HCV core dimer -3 and PHOSPHO1 block 15.
Screening O=C(CN1C(=O)/C(=C/c2ccccc2)SC1=S)Nc1ncc(Cc2ccccc2)s1 returned HSF1 inhib -4, HSF-1 act -11, ALR H2O2 inh 3, AI-2 QS modul -4, HCV core dimer 54* and PHOSPHO1 block 29.
For O=C(O)c1ccc(NCc2cccs2)cc1 the results were HSF1 inhib -9, HSF-1 act -9, ALR H2O2 inh -3, AI-2 QS modul -29, HCV core dimer 1 and PHOSPHO1 block 29.
Screening Cc1ccc(NC(=O)C2CCN(S(=O)(=O)c3cccs3)CC2)c(O)c1 returned HSF1 inhib 1, HSF-1 act 3, ALR H2O2 inh -1, AI-2 QS modul -12, HCV core dimer 7 and PHOSPHO1 block 62*.

Assay outcomes from PubChem BioAssay.
